In brackets after ≈: the same amount, converted by molar mass.
Key:
Staphylococcus aureus [1] = assay: In vitro antibacterial activity against methicillin resistant Staphylococcus aureus ATCC 33591 (S. a. 019); assay type: functional
Summary of the method: (§1)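 Broth microdilution MIC per NCCLS guidelines in Mueller Hinton medium. Doubling dilutions from 256 to 1 μg/mL, inoculum (1–5) × 10⁵ CFU/mL, incubated overnight in ambient air at 35 °C. MIC is the lowest concentration giving complete growth inhibition. Linezolid and vancomycin served as controls.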

Staphylococcus aureus [2] = assay: In vitro antibacterial activity against Staphylococcus aureus ATCC 49951 (S. a. 213); assay type: functional; summary of the method: as §1
Enterococcus faecalis [3] = assay: In vitro antibacterial activity against Enterococcus faecalis NCTC 12201 (E. f. 153) vancomycin resistant; assay type: functional; summary of the method: as §1
Enterococcus faecium = assay: In vitro antibacterial activity against Enterococcus faecium ATCC 12202 (E.fm 154) vancomycin resistant; assay type: functional, enterococcus fecium; summary of the method: as §1
Enterococcus faecalis [4] = assay: In vitro antibacterial activity against Enterococcus faecalis ATCC 29212 (E. f. 034) vancomycin sensitive; assay type: functional; summary of the method: as §1
Staphylococcus aureus [5] = assay: In vitro antibacterial activity against Staphylococcus aureus ATCC 29213 (S. a. 035); assay type: functional
Summary of the method: (§2)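 Broth microdilution per NCCLS guidelines in Mueller Hinton medium. Doubling dilutions 256–1 μg/mL; inoculum (1–5) × 10⁵ CFU/mL; plates incubated overnight at 35 °C in ambient air. MIC read as the lowest concentration giving complete growth inhibition. Linezolid and vancomycin served as controls.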

Enterococcus faecalis [6] = assay: In vitro antibacterial activity against Enterococcus faecalis ATCC 29212 (E. f. 153) vancomycin sensitive; assay type: functional; summary of the method: as §2
Mus musculus [7] = assay: In vivo antibacterial activity in a murine systemic infection model; assay type: functional
Summary of the method: (§3)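 Female Swiss Albino mice (22–25 g, n = 6) were infected intraperitoneally with 0.5 mL S. aureus ATCC 29213. The inoculum was grown 2–3 h at 35 °C in BHI broth and adjusted to 100 × LD50 in 5% hog gastric mucin. Compound was suspended in 0.25% carboxymethyl cellulose and given orally 1 and 6 h post-infection; controls received saline. Cumulative mortality was scored over 48 h, and ED50 was derived by linear regression.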

Mus musculus [8] = assay: In vivo antibacterial activity in a murine systemic infection model (95%confidence limits); assay type: functional; summary of the method: as §3

For `CCCC/C(S)=N\C[C@H]1CN(c2cc(F)c3c(c2)OC[C@@H]2CCCN32)C(=O)O1`, the MIC (Staphylococcus aureus [1]) was 2 µg/mL (≈ 4.91 µM), the MIC (Staphylococcus aureus [2]) was 2 µg/mL (≈ 4.91 µM) and the MIC (Enterococcus faecalis [3]) was 2 µg/mL (≈ 4.91 µM). The MIC (Enterococcus faecium) was 2 µg/mL (≈ 4.91 µM), the MIC (Enterococcus faecalis [4]) was 2 µg/mL (≈ 4.91 µM) and the MIC (Staphylococcus aureus [5]) was 4 µg/mL (≈ 9.82 µM).

In the case of `O=CNC[C@H]1CN(c2cc(F)c3c(c2)OC[C@@H]2CCCN32)C(=O)O1`, the MIC (Staphylococcus aureus [1]) is reported as 4 µg/mL (≈ 11.9 µM), the MIC (Staphylococcus aureus [2]) is reported as 4 µg/mL (≈ 11.9 µM) and the MIC (Enterococcus faecalis [3]) is reported as 4 µg/mL (≈ 11.9 µM). For the same compound, the MIC (Enterococcus faecium) was 8 µg/mL (≈ 23.9 µM), the MIC (Enterococcus faecalis [4]) was 4 µg/mL (≈ 11.9 µM) and the MIC (Staphylococcus aureus [5]) was 8 µg/mL (≈ 23.9 µM).

`C=CC(=O)NC[C@H]1CN(c2ccc3c(c2)OC[C@@H]2CCCN32)C(=O)O1` showed an MIC (Staphylococcus aureus [1]) of 4 µg/mL (≈ 11.6 µM), an MIC (Enterococcus faecalis [3]) of 8 µg/mL (≈ 23.3 µM) and an MIC (Enterococcus faecium) of 8 µg/mL (≈ 23.3 µM). For the same compound, the MIC (Enterococcus faecalis [4]) was 8 µg/mL (≈ 23.3 µM) and the MIC (Staphylococcus aureus [5]) was 8 µg/mL (≈ 23.3 µM).

`CC(C)C(=O)NC[C@H]1CN(c2ccc3c(c2)OC[C@@H]2CCCN32)C(=O)O1` showed an MIC (Staphylococcus aureus [1]) of 8 µg/mL (≈ 22.3 µM), an MIC (Enterococcus faecalis [3]) of 32 µg/mL (≈ 89 µM) and an MIC (Enterococcus faecium) of 32 µg/mL (≈ 89 µM). For the same compound, the MIC (Enterococcus faecalis [4]) was 32 µg/mL (≈ 89 µM) and the MIC (Staphylococcus aureus [5]) was 16 µg/mL (≈ 44.5 µM).

Compound `O=C(NC[C@H]1CN(c2ccc3c(c2)OC[C@@H]2CCCN32)C(=O)O1)C(F)F` has an MIC (Staphylococcus aureus [1]) of 2 µg/mL (≈ 5.44 µM), an MIC (Enterococcus faecalis [6]) of 4 µg/mL (≈ 10.9 µM) and an MIC (Enterococcus faecium) of 4 µg/mL (≈ 10.9 µM). For the same compound, the MIC (Enterococcus faecalis [4]) was 4 µg/mL (≈ 10.9 µM) and the MIC (Staphylococcus aureus [5]) was 4 µg/mL (≈ 10.9 µM).

`O=C1O[C@@H](C/N=C/S)CN1c1cc(F)c2c(c1)OC[C@@H]1CCCN21` was tested, and the MIC (Staphylococcus aureus [1]) was 1 µg/mL (≈ 2.85 µM), the MIC (Staphylococcus aureus [2]) was 1 µg/mL (≈ 2.85 µM) and the MIC (Enterococcus faecalis [3]) was 1 µg/mL (≈ 2.85 µM). For the same compound, the MIC (Enterococcus faecium) was 2 µg/mL (≈ 5.69 µM), the MIC (Enterococcus faecalis [4]) was 1 µg/mL (≈ 2.85 µM) and the ED50 (Mus musculus [7]) was 9.07 mg/kg. For the same compound, the MIC (Staphylococcus aureus [5]) was 1 µg/mL (≈ 2.85 µM).

In the case of `CC(C)O/C(S)=N\C[C@H]1CN(c2cc(F)c3c(c2)OC[C@@H]2CCCN32)C(=O)O1`, the MIC (Staphylococcus aureus [1]) is reported as 8 µg/mL (≈ 19.5 µM), the MIC (Staphylococcus aureus [2]) is reported as 8 µg/mL (≈ 19.5 µM) and the MIC (Enterococcus faecalis [6]) is reported as 8 µg/mL (≈ 19.5 µM). The MIC (Enterococcus faecium) was 8 µg/mL (≈ 19.5 µM), the MIC (Enterococcus faecalis [4]) was 8 µg/mL (≈ 19.5 µM) and the MIC (Staphylococcus aureus [5]) was 8 µg/mL (≈ 19.5 µM).

`C/C(S)=N\C[C@H]1CN(c2cc(F)c3c(c2)OC[C@@H]2CCCN32)C(=O)O1` gave an MIC (Staphylococcus aureus [1]) of 0.5 µg/mL (≈ 1.37 µM), an MIC (Staphylococcus aureus [2]) of 0.5 µg/mL (≈ 1.37 µM) and an MIC (Enterococcus faecalis [3]) of 1 µg/mL (≈ 2.74 µM). It also gave an MIC (Enterococcus faecium) of 1 µg/mL (≈ 2.74 µM), an MIC (Enterococcus faecalis [4]) of 1 µg/mL (≈ 2.74 µM) and an ED50 (Mus musculus [7]) of 30 mg/kg. For the same compound, the MIC (Staphylococcus aureus [5]) was 0.5 µg/mL (≈ 1.37 µM).

With `CCC/C(S)=N\C[C@H]1CN(c2cc(F)c3c(c2)OC[C@@H]2CCCN32)C(=O)O1` the MIC (Staphylococcus aureus [1]) was 1 µg/mL (≈ 2.54 µM), the MIC (Staphylococcus aureus [2]) was 2 µg/mL (≈ 5.08 µM) and the MIC (Enterococcus faecalis [3]) was 1 µg/mL (≈ 2.54 µM). The MIC (Enterococcus faecium) was 1 µg/mL (≈ 2.54 µM), the MIC (Enterococcus faecalis [4]) was 1 µg/mL (≈ 2.54 µM) and the ED50 (Mus musculus [7]) was 30 mg/kg. It also gave an MIC (Staphylococcus aureus [5]) of 2 µg/mL (≈ 5.08 µM).

`O=C1O[C@@H](C/N=C(/S)N2CCSCC2)CN1c1cc(F)c2c(c1)OC[C@@H]1CCCN21` was tested, and the MIC (Staphylococcus aureus [1]) was 16 µg/mL (≈ 35.4 µM), the MIC (Staphylococcus aureus [2]) was 16 µg/mL (≈ 35.4 µM) and the MIC (Enterococcus faecalis [3]) was 16 µg/mL (≈ 35.4 µM). It also gave an MIC (Enterococcus faecium) of 16 µg/mL (≈ 35.4 µM), an MIC (Enterococcus faecalis [4]) of 16 µg/mL (≈ 35.4 µM) and an MIC (Staphylococcus aureus [5]) of 16 µg/mL (≈ 35.4 µM).

With `CS/C(S)=N\C[C@H]1CN(c2cc(F)c3c(c2)OC[C@@H]2CCCN32)C(=O)O1` the MIC (Staphylococcus aureus [1]) was 1 µg/mL (≈ 2.52 µM), the MIC (Staphylococcus aureus [2]) was 1 µg/mL (≈ 2.52 µM) and the MIC (Enterococcus faecalis [3]) was 1 µg/mL (≈ 2.52 µM). It also gave an MIC (Enterococcus faecalis [6]) of 1 µg/mL (≈ 2.52 µM), an ED50 (Mus musculus [8]) of 30 mg/kg and an MIC (Enterococcus faecalis [4]) of 1 µg/mL (≈ 2.52 µM). For the same compound, the MIC (Staphylococcus aureus [5]) was 2 µg/mL (≈ 5.03 µM).

`O=C(CC(F)(F)F)NC[C@H]1CN(c2cc(F)c3c(c2)OC[C@@H]2CCCN32)C(=O)O1` gave an MIC (Staphylococcus aureus [1]) of 4 µg/mL (≈ 9.58 µM), an MIC (Staphylococcus aureus [2]) of 8 µg/mL (≈ 19.2 µM) and an MIC (Enterococcus faecalis [3]) of 4 µg/mL (≈ 9.58 µM). It also gave an MIC (Enterococcus faecium) of 4 µg/mL (≈ 9.58 µM), an MIC (Enterococcus faecalis [4]) of 4 µg/mL (≈ 9.58 µM) and an MIC (Staphylococcus aureus [5]) of 8 µg/mL (≈ 19.2 µM).

For `O=C(CCl)NC[C@H]1CN(c2ccc3c(c2)OC[C@@H]2CCCN32)C(=O)O1`, the MIC (Staphylococcus aureus [1]) was 2 µg/mL (≈ 5.47 µM), the MIC (Enterococcus faecalis [6]) was 4 µg/mL (≈ 10.9 µM) and the MIC (Enterococcus faecium) was 8 µg/mL (≈ 21.9 µM). The MIC (Enterococcus faecalis [4]) was 4 µg/mL (≈ 10.9 µM) and the MIC (Staphylococcus aureus [5]) was 4 µg/mL (≈ 10.9 µM).

`O=C(NC[C@H]1CN(c2ccc3c(c2)OC[C@@H]2CCCN32)C(=O)O1)C(Cl)Cl` was tested, and the MIC (Staphylococcus aureus [1]) was 4 µg/mL (≈ 9.99 µM), the MIC (Enterococcus faecalis [6]) was 8 µg/mL (≈ 20 µM) and the MIC (Enterococcus faecium) was 8 µg/mL (≈ 20 µM). The MIC (Enterococcus faecalis [4]) was 8 µg/mL (≈ 20 µM) and the MIC (Staphylococcus aureus [5]) was 4 µg/mL (≈ 9.99 µM).

`O=C1O[C@@H](C/N=C(/S)N2CCCC2)CN1c1cc(F)c2c(c1)OC[C@@H]1CCCN21` was tested, and the MIC (Staphylococcus aureus [1]) was 32 µg/mL (≈ 76.1 µM), the MIC (Staphylococcus aureus [2]) was 32 µg/mL (≈ 76.1 µM) and the MIC (Enterococcus faecalis [3]) was 32 µg/mL (≈ 76.1 µM). For the same compound, the MIC (Enterococcus faecium) was 32 µg/mL (≈ 76.1 µM), the MIC (Enterococcus faecalis [4]) was 32 µg/mL (≈ 76.1 µM) and the MIC (Staphylococcus aureus [5]) was 32 µg/mL (≈ 76.1 µM).

Compound `CC(=O)NC[C@H]1CN(c2cc(F)c3c(c2)OC[C@@H]2CCCN32)C(=O)O1` has an MIC (Staphylococcus aureus [1]) of 1 µg/mL (≈ 2.86 µM), an MIC (Staphylococcus aureus [2]) of 2 µg/mL (≈ 5.72 µM) and an MIC (Enterococcus faecalis [3]) of 2 µg/mL (≈ 5.72 µM). The MIC (Enterococcus faecium) was 4 µg/mL (≈ 11.4 µM), the MIC (Enterococcus faecalis [4]) was 2 µg/mL (≈ 5.72 µM) and the ED50 (Mus musculus [7]) was 8.6 mg/kg. It also gave an MIC (Staphylococcus aureus [5]) of 2 µg/mL (≈ 5.72 µM).

`CCCCCCC(=O)NC[C@H]1CN(c2cc(F)c3c(c2)OC[C@@H]2CCCN32)C(=O)O1` gave an MIC (Staphylococcus aureus [1]) of 32 µg/mL (≈ 76.3 µM), an MIC (Staphylococcus aureus [2]) of 32 µg/mL (≈ 76.3 µM) and an MIC (Enterococcus faecalis [3]) of 32 µg/mL (≈ 76.3 µM). The MIC (Enterococcus faecium) was 32 µg/mL (≈ 76.3 µM), the MIC (Enterococcus faecalis [4]) was 32 µg/mL (≈ 76.3 µM) and the MIC (Staphylococcus aureus [5]) was 32 µg/mL (≈ 76.3 µM).

`CC(=O)NC[C@H]1CN(c2ccc(N3CCOCC3)c(F)c2)C(=O)O1` [LINEZOLID] gave an MIC (Staphylococcus aureus [1]) of 1 µg/mL (≈ 2.96 µM), an MIC (Enterococcus faecium) of 2 µg/mL (≈ 5.93 µM) and an ED50 (Mus musculus [7]) of 3.91 mg/kg.

For `CN[C@H](CC(C)C)C(=O)N[C@H]1C(=O)N[C@@H](CC(N)=O)C(=O)N[C@H]2C(=O)N[C@H]3C(=O)N[C@H](C(=O)N[C@H](C(=O)O)c4cc(O)cc(O)c4-c4cc3ccc4O)[C@H](O)c3ccc(c(Cl)c3)Oc3cc2cc(c3O[C@@H]2O[C@H](CO)[C@@H](O)[C@H](O)[C@H]2O[C@H]2C[C@](C)(N)[C@H](O)[C@H](C)O2)Oc2ccc(cc2Cl)[C@H]1O` [VANCOMYCIN], the MIC (Enterococcus faecalis [6]) was 2 µg/mL (≈ 1.38 µM), the MIC (Enterococcus faecium) was greater than 32 µg/mL and the ED50 (Mus musculus [8]) was 3.93 mg/kg. The MIC (Enterococcus faecalis [4]) was 2 µg/mL (≈ 1.38 µM).

— ChEMBL document CHEMBL1135766, “Synthesis of conformationally constrained analogues of linezolid: structure-activity relationship (SAR) studies on selected novel tricyclic oxazolidinones” (2002)
